Experimental data reported in ChEMBL document CHEMBL4038327, “Inhibitory Kappa B Kinase α (IKKα) Inhibitors That Recapitulate Their Selectivity in Cells against Isoform-Related Biomarkers” (J Med Chem, 2017).

Experiments:
[1] = biological target: T1, Inhibitor of nuclear factor kappa-B kinase subunit alpha (Homo sapiens, UniProt O15111); assay: (§1) Inhibition of IKKalpha in human U2OS cells assessed as decrease in FCS induced p100 phosphorylation at ser866/870 residues preincubated for 1 hr followed by FCS stimulation for 4 hrs by Western blot analysis; assay type: cell-based
T1 sequence (O15111 whole entry): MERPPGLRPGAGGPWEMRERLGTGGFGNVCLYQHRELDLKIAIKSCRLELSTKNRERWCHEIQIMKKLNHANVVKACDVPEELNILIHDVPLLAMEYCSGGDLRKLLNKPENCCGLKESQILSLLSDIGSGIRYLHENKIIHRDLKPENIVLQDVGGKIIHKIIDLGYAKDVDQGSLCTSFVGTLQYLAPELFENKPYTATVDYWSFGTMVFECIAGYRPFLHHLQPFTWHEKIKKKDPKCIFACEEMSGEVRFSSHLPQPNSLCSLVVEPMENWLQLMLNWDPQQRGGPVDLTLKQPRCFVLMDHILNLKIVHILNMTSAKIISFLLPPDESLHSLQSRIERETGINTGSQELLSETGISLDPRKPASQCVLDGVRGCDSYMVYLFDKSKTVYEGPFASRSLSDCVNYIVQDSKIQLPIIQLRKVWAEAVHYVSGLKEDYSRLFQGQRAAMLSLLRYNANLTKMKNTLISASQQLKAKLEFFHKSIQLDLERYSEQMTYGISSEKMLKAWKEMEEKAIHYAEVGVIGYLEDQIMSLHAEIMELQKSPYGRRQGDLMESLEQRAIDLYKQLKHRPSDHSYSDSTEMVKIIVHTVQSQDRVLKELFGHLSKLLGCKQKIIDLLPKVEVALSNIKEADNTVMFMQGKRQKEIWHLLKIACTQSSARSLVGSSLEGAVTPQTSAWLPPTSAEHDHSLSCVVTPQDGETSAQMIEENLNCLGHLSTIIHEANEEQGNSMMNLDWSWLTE
How it was run: (§2)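 U2OS cells were grown in McCoy's 5A medium at 37 °C under 5% CO2 and made quiescent by 24 h serum deprivation. They were then pretreated with compound before agonist stimulation in serum-free medium. Phospho-p100, IκBα levels and phospho-p65 (Ser536) were assessed by Western blot.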

[2] = biological target: T2, Inhibitor of nuclear factor kappa-B kinase subunit alpha (Homo sapiens) (UniProt O15111); assay: as §1; assay type: cell-based; how it was run: as §2
T2 sequence (whole entry): T1 sequence (O15111 whole entry)

[3] = biological target: T3, Inhibitor of nuclear factor kappa-B kinase subunit beta (Homo sapiens, UniProt O14920); assay: Inhibition of recombinant full length human IKKbeta expressed in baculovirus infected sf9 insect cells using biotinylated IkBalpha as substrate after 60 mins by DELFIA
T3 sequence (O14920 whole entry): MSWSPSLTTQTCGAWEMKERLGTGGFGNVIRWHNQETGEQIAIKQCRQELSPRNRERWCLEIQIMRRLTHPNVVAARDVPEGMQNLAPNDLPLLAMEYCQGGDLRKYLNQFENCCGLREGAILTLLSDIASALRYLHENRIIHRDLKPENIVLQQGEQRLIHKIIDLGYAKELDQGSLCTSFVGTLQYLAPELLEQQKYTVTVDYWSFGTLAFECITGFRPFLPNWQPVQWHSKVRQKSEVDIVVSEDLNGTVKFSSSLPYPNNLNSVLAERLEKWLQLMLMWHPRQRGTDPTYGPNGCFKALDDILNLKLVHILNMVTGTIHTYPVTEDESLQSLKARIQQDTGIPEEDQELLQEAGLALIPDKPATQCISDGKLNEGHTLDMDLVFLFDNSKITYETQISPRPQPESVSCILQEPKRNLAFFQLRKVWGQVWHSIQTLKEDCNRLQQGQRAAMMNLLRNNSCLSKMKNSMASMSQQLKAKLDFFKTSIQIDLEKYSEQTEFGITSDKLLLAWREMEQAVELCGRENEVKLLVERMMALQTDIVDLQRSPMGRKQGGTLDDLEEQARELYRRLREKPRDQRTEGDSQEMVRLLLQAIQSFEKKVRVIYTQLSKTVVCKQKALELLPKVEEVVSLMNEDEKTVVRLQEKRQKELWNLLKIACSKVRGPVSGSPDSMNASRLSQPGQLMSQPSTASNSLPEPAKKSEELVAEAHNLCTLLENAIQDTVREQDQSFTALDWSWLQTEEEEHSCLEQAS
How it was run: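 Recombinant IKKβ (37 nM) was incubated with biotinylated IκB-α (Ser32) peptide (0.375 μM) and 40 μM ATP in Tris-HCl pH 7.5 with MgCl2, EDTA, DTT and BSA for 60 min at 30 °C. The reaction was quenched with EDTA and captured on streptavidin. Detection used anti-phospho-IκBα (Ser32/36) mAb plus Eu-anti-mouse IgG, read by time-resolved fluorescence (340/615 nm). Apparent Ki was obtained via Cheng–Prusoff, n=3.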

[4] = biological target: T1, Inhibitor of nuclear factor kappa-B kinase subunit alpha; assay: Inhibition of recombinant human N-terminal GST-tagged IKKalpha (1 to 745 residues) expressed in baculovirus expression system using biotinylated IkBalpha as substrate after 60 mins by DELFIA
[5] = biological target: T3, Inhibitor of nuclear factor kappa-B kinase subunit beta; assay: Inhibition of IKKbeta in human U2OS cells assessed as decrease in TNFalpha induced p65 phosphorylation at ser536 residues at 100 uM preincubated for 1 hr followed by TNFalpha stimulation for 30 mins by Western blot analysis; assay type: cell-based; conditions: 0.5 h; how it was run: as §2
[6] = biological target: T3, Inhibitor of nuclear factor kappa-B kinase subunit beta; assay: Inhibition of IKKbeta in human U2OS cells assessed as TNFalpha induced IkBalpha degradation at 100 uM preincubated for 1 hr followed by TNFalpha stimulation for 30 mins by Western blot analysis; assay type: cell-based; conditions: 0.5 h; how it was run: as §2
[7] = biological target: T4, Inhibitor of nuclear factor kappa-B kinase subunit alpha (Mus musculus) (UniProt Q60680); assay: Inhibition of IKKalpha in IKKbeta knockout mouse embryonic fibroblast cells harboring Adv.NF-kB.luc assessed as IL-1beta induced NF-kB transcriptional activation at 100 uM pretreated for 1 hr followed by IL-1beta stimulation for 6 hrs by luciferase reporter gene assay relative to control; design: scale not given: the % may be the effect or the level left
T4 sequence (whole entry): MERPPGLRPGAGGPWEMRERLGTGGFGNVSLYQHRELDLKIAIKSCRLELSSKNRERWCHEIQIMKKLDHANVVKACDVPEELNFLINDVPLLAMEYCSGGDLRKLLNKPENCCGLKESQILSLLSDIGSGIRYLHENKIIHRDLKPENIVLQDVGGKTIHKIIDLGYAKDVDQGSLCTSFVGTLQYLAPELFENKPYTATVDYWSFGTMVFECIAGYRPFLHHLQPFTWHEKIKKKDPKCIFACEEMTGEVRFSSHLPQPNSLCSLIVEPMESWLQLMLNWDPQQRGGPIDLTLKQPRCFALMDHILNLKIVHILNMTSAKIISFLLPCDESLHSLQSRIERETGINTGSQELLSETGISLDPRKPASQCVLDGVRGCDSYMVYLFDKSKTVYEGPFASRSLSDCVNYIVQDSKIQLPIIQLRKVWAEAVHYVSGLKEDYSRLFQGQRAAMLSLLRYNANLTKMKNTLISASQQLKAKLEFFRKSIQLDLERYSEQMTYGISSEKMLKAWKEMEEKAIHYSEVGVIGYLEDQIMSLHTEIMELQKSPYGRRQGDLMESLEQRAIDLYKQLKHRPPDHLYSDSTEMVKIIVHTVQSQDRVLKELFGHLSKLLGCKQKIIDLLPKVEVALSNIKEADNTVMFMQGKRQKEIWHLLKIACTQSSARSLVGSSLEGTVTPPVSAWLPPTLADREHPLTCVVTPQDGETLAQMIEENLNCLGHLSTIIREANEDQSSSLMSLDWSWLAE
How it was run: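 IKKβ knockout MEFs infected with Adv.NF-kB.luc (up to 300 pfu/cell, 24 h, 10% DMEM), replated and serum-starved 24 h. Pretreated 1 h with compound, then IL-1β (10 ng/mL) for 6 h. Lysis buffer contained 0.2 mM luciferin, and luminescence was read as RLU. Results are expressed as % of IL-1β + DMSO stimulation.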

Structure (SMILES): N#Cc1c[nH]c2nc(N)nc(-c3ccc(CO)cc3)c12
- IC50 [1]: 13900 to 19100 nM
- inhibition [2]: Dose-dependent effect
- Ki [3]: 2300 nM
- Ki [4]: 650 nM
- inhibition (INH) [5]: Not Active
- inhibition (INH) [6]: Not Active
- Activity [7]: 18.8%
